In ChEMBL document CHEMBL1134543, “A rational approach to the design of selective substrates and potent nontransportable inhibitors of the excitatory amino acid transporter EAAC1 (EAAT3). new glutamate and aspartate analogues as potential neuroprotective agents” (J Med Chem, 2001) one finds Ks, NA and Ki data, which are given here for six molecules.

Test [1] addresses T1, Excitatory amino acid transporter 3 (Rattus norvegicus) (UniProt P51907).
T1 sequence (whole entry): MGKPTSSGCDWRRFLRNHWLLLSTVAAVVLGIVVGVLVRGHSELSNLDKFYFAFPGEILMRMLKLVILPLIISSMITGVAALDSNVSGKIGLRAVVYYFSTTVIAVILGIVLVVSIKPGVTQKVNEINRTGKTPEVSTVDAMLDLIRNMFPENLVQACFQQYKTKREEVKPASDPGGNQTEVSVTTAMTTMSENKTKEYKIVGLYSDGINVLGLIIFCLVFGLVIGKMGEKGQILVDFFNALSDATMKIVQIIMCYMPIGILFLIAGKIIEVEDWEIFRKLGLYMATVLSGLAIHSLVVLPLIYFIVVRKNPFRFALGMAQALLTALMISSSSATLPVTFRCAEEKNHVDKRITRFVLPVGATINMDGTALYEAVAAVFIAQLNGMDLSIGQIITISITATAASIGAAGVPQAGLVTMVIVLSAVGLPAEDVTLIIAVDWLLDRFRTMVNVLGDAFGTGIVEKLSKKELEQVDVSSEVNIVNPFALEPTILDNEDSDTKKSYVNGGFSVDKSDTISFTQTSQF
Kind of test: Steady state transport rate by EAAC1 (EAAT3) in mammalian cells. It counts as cell-based. In outline:
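Whole-cell currents from EAAC1-expressing mammalian cells (intracellular SCN-, Vm 0 mV, pH 7.4, 22 °C). Steady-state KS is taken from concentration dependence. Imax ratio is the current at saturating test compound relative to the current at saturating (1 mM) L-glutamate.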

Test [2] addresses Glutamate receptor ionotropic, AMPA (Rattus norvegicus) (UniProt P19491+P19492+P19493+P19490). In words: Binding affinity towards AMPA receptor by displacement of [3H]-AMPA radioligand; Not active. It counts as protein-complex assay. In general terms: In a radioligand displacement assay an active substance lowers the binding of a labelled ligand.
Test [3] has as its target Glutamate NMDA receptor (Rattus norvegicus) (UniProt P35439+Q00959+Q00960+Q00961+Q62645+Q8VHN2+Q9R1M7). Kind of test: Binding affinity towards NMDA receptor by displacement of [3H]CGP-39653 radioligand; Not active. Format: protein-complex assay.
For test [4], the target named is Glutamate receptor ionotropic, kainate (Rattus norvegicus) (UniProt P22756+Q01812+P42260+P42264+Q63273). In words: Binding affinity towards Ionotropic glutamate receptor kainate by displacement of [3H]-kainic acid radioligand; Not active. It counts as protein-complex assay.
A further test concerns the target Glutamate NMDA receptor. In words: Binding affinity towards NMDA receptor by displacement of [3H]CGP-39653 radioligand. It counts as protein-complex assay.
Test [5] addresses Glutamate receptor ionotropic, kainate. Kind of test: Binding affinity towards Ionotropic glutamate receptor kainate by displacement of [3H]-kainic acid radioligand. Format: protein-complex assay.
Test [6] concerns the target T2, Glutamate receptor ionotropic, AMPA (Rattus norvegicus, UniProt P19490+P19491+P19492+P19493). Kind of test: Binding affinity towards AMPA receptor by displacement of [3H]AMPA radioligand. Format: protein-complex assay.
For test [7], the target named is T2, Glutamate receptor ionotropic, AMPA. In words: Binding affinity towards AMPA receptor by displacement of [3H]AMPA radioligand. It counts as protein-complex assay.
For test [8], the target named is T3, Excitatory amino acid transporter 3 (Rattus norvegicus, UniProt P51907).
T3 sequence (P51907 whole entry): T1 sequence (whole entry)
Kind of test: Inhibitory activity against EAAC1 (EAAT3) in absence of L-glutamic acid in mammalian cells. Format: cell-based.

Test [9] has as its target T3, Excitatory amino acid transporter 3. In words: Inhibitory activity against EAAC1 (EAAT3) in presence of 20 uM L-glutamic acid in mammalian cells. Format: cell-based.
For test [10] the target is unchanged. In words: Inhibitory activity against EAAC1 (EAAT3) in presence of 20 uM L-glutamic acid.
For test [11] the target is unchanged. In words: Inhibitory activity against EAAC1 (EAAT3) in absence of L-glutamic acid.

SMILES strings stand for the structures. Activity calls are given as the source filed them. The calls are words filed in the database; no cut-off is given here.

On to `N[C@@H](CC1=N[C@H](C(=O)O)CO1)C(=O)O`, for which the Ks in [1] came to 31 µM. Besides, the NA entry in test [2], in test [3] and in test [4] was “inactive” each time.

Take `N[C@@H](CCC1=N[C@H](C(=O)O)CO1)C(=O)O`: the figures for the Ki (on Glutamate NMDA receptor; in test [5]; in test [6]) were 9 µM, 14 µM and 103 µM, respectively. For the same molecule, the Ks in test [1] came out at 730 µM.

As to `N[C@@H](CCc1nc(C(=O)O)co1)C(=O)O`, the Ki – broadly, a dissociation constant, usually derived from enzyme kinetics or from competition with a known ligand – amounted to 3 µM on Glutamate NMDA receptor, 41 µM in [7] and 8 µM in test [5]. Besides, the Ks in test [1] stood at 100 µM.

For `O=C(O)[C@H]1N=C(c2ccccc2)O[C@@H]1C(=O)O`, the Ki in test [8] was determined as 14 µM; in test [9] it was 42 µM. Also, the NA result in [2], in test [3] and in test [4] was “inactive” each time.

As for `O=C(O)c1nc(-c2ccccc2)oc1C(=O)O`, the Ki in test [10] was 530 µM; in test [11], 75 µM. For the same molecule, the NA entry in test [2], in [3] and in [4] was “inactive” throughout.

As for `N[C@@H](CCC(=O)O)C(=O)O`, in test [1], the Ks turned out to be 5.1 µM.
